Data: ChEMBL document CHEMBL1177741, “Cardiac glycosides from Antiaris toxicaria with potent cardiotonic activity” (J Nat Prod, 2010)

Key:
[1] = Cardiotonic activity in guinea pig left atrial muscles assessed as maximum positive inotropic effective concentration causing myocardial contraction relative to basal level; assay type: functional, Cavia porcellus, Muscle tissue
Procedure, shortened: (§1)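 Isolated left atrial or right ventricular strips from adult guinea pigs (300–500 g; pentobarbital 25 mg/kg i.p.; heart retrogradely perfused with Tyrode's, pH not stated). Tissue held at 1 g tension, paced at 2 Hz (2 ms pulses, twice threshold), stabilised about 60 min, then given cumulative drug additions. Maximal inotropic effect taken at the concentration just before arrhythmia onset.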

[2] = Cardiotonic activity in guinea pig right ventricular muscles assessed as maximum positive inotropic effective concentration causing myocardial contraction relative to basal level; assay type: functional, Cavia porcellus, Muscle tissue; procedure, shortened: as §1
[3] = Safety index, ratio of arrhythmogenic concentration to minimum positive inotropic effective concentration causing myocardial contraction in guinea pig left atrial muscles; assay type: toxicity, tissue-based, Cavia porcellus, Muscle tissue; conditions: for selectivity ratio: isolated left atrial muscles
Procedure, shortened: (§2)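 Paced guinea pig left atrial or right ventricular strips (1 g tension, 2 Hz) received cumulative drug addition. The lowest concentration raising contraction (PIECmin) and the concentration inducing arrhythmia were both recorded. Safety index was calculated as the ratio of the arrhythmogenic concentration to PIECmin.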

[4] = Cardiotonic activity in guinea pig right ventricular muscles assessed as minimum positive inotropic effective concentration causing myocardial contraction; assay type: functional, Cavia porcellus, Muscle tissue
Procedure, shortened: (§3)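 Guinea pig left atrial or right ventricular strips were perfused with Tyrode's solution, held at 1 g tension and paced at 2 Hz (2 ms, twice threshold). After about 60 min stabilisation, drug was added cumulatively. PIECmin was recorded as the lowest concentration that increased myocardial contraction.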

[5] = Safety index, ratio of arrhythmogenic concentration to minimum positive inotropic effective concentration causing myocardial contraction in guinea pig right ventricular muscles; assay type: toxicity, tissue-based, Cavia porcellus, Muscle tissue; conditions: for selectivity ratio: isolated right ventricular muscles; procedure, shortened: as §2
[6] = Cardiotonic activity in guinea pig left atrial muscles assessed as minimum positive inotropic effective concentration causing myocardial contraction; assay type: functional, Cavia porcellus, Muscle tissue; procedure, shortened: as §3

SMILES | Activity [1] [%] | Activity [2] [%] | selectivity ratio [3] | Activity [4] [µM] | selectivity ratio [5] | Activity [6] [µM] | Ratio [3] | Ratio [5]
C[C@H]1O[C@H](O[C@H]2CC[C@]3(C=O)[C@H]4C[C@@H](O)[C@]5(C)[C@@H](C6=CC(=O)OC6)CC[C@]5(O)[C@@H]4CC[C@]3(O)C2)[C@H](O)[C@H](O)[C@H]1O | 220 | 200 | 10 | 2 | 15 | 0.5 |  | 
C[C@@H]1O[C@H](O[C@H]2CC[C@]3(C=O)[C@H]4C[C@@H](O)[C@]5(C)[C@@H](C6=CC(=O)OC6)CC[C@]5(O)[C@@H]4CC[C@]3(O)C2)[C@H](O)[C@H](O)[C@H]1O | 243 | 250 | 10 | 2 | 15 | 1 |  | 
CO[C@H]1[C@@H](O[C@H]2CC[C@]3(C=O)[C@H]4CC[C@]5(C)[C@@H](C6=CC(=O)OC6)CC[C@]5(O)[C@@H]4CC[C@]3(O)C2)O[C@H](C)[C@@H](O)[C@H]1O (stereo in doubt; 18) [STROPHATHOJAVOSIDE] | 567 | 200 |  | 1 | 5 | 0.25 | 10 | 
CO[C@H]1[C@@H](O[C@H]2CC[C@]3(C=O)[C@H]4CC[C@]5(C)[C@@H](C6=CC(=O)OC6)CC[C@]5(O)[C@@H]4CC[C@]3(O)C2)O[C@H](C)[C@@H](O)[C@H]1O (stereo in doubt; 20) [STROPHATHOJAVOSIDE] | 225 | 350 |  | 0.5 |  | 0.5 | 2.5 | 4
C[C@H]1O[C@H](O[C@H]2CC[C@]3(C=O)[C@H]4C[C@@H](O)[C@]5(C)[C@@H](C6=CC(=O)OC6)CC[C@]5(O)[C@@H]4CC[C@]3(O)C2)[C@H](O)[C@H](O)[C@@H]1O [ANTIALLOSIDE] | 350 |  | 80 |  |  | 0.25 |  | 
C[C@]12[C@H](O)C[C@H]3[C@@H](CC[C@]4(O)CCCC[C@]34C=O)[C@@]1(O)CC[C@@H]2C1=CC(=O)OC1 [ANTIARIGENIN] | 121 |  | 20 |  |  | 0.05 |  | 
C[C@H]1O[C@@H](O[C@H]2CC[C@]3(C)[C@H]4CC[C@]5(C)[C@@H](C6=CC(=O)OC6)CC[C@]5(O)[C@@H]4CC[C@]3(O)C2)[C@H](O)[C@H](O)[C@H]1O [ANTIAROSIDE A] | 158 | 150 | 4.3 | 0.083 | 2 | 0.1 |  | 
C[C@@H]1O[C@@H](O[C@H]2CC[C@@]3(CO)[C@H](CC[C@@H]4[C@@H]3CC[C@]3(C)[C@@H](C5=CC(=O)OC5)CC[C@]43O)C2)[C@H](O)[C@H](O)[C@H]1O[C@@H]1O[C@H](CO)[C@@H](O)[C@H](O)[C@H]1O [ANTIAROSIDE B] | 373 | 382 | 5 | 0.075 | 100 | 0.38 |  | 
C[C@@H]1O[C@H](O[C@@H]2CC[C@]3(C=O)[C@H]4CC[C@]5(C)[C@@H](C6=CC(=O)OC6)CC[C@]5(O)[C@@H]4CC[C@]3(O)C2)[C@H](O)[C@H](O)[C@H]1O [ANTIAROSIDE C] | 208 | 229 | 15 | 4 | 9.7 | 2.75 |  | 
C[C@@H]1O[C@H](O[C@H]2CC[C@@]3(C(=O)O)[C@H](CC[C@@H]4[C@@H]3CC[C@]3(C)[C@@H](C5=CC(=O)OC5)CC[C@]43O)C2)[C@H](O)[C@H](O)[C@H]1O [ANTIAROSIDE E] | 264 | 230 | 10 | 1.33 | 7.7 | 0.42 |  | 
C[C@@H]1O[C@H](O[C@H]2CC[C@@]3(C(=O)O[C@@H]4O[C@H](CO)[C@@H](O)[C@H](O)[C@H]4O)[C@H](CC[C@@H]4[C@@H]3CC[C@]3(C)[C@@H](C5=CC(=O)OC5)CC[C@]43O)C2)[C@H](O)[C@H](O)[C@H]1O [ANTIAROSIDE F] | 140 | 618 | 6 | 3.17 | 5.8 | 1.42 |  | 
C[C@@H]1O[C@H](O[C@H]2CC[C@]3(C(=O)O)[C@H]4C[C@@H](O)[C@]5(C)[C@@H](C6=CC(=O)OC6)CC[C@]5(O)[C@@H]4CC[C@]3(O)C2)[C@H](O)[C@H](O)[C@H]1O [ANTIAROSIDE G] | 419 | 221 | 13 | 3.67 | 20.7 | 3.75 |  | 
C[C@H]1O[C@H](O[C@H]2CC[C@]3(C(=O)O)[C@H]4C[C@@H](O)[C@]5(C)[C@@H](C6=CC(=O)OC6)CC[C@]5(O)[C@@H]4CC[C@]3(O)C2)[C@H](O)[C@H](O)[C@H]1O [ANTIAROSIDE H] | 144 | 260 | 7.5 | 8.33 | 9.7 | 7.5 |  | 
C[C@@H]1O[C@H](O[C@H]2CC[C@@H]3[C@H]4CC[C@]5(C)[C@@H](C6=CC(=O)OC6)CC[C@]5(O)[C@@H]4CC[C@]3(O)C2)[C@H](O)[C@H](O)[C@H]1O [ANTIAROSIDE I] | 562 | 1246 | 6.7 | 0.67 | 10.7 | 0.83 |  | 
C[C@]12CC[C@H](O)C[C@@]1(O)CC[C@@H]1[C@@H]2CC[C@]2(C)[C@@H]([C@]3(O)COC(=O)C3)CC[C@]12O [ANTIAROTOXININ A] | 367 |  | 1000 |  |  | 0.1 |  | 
C[C@@H]1O[C@@H](O[C@H]2CC[C@]3(C=O)[C@H]4CC[C@]5(C)[C@@H](C6=CC(=O)OC6)CC[C@]5(O)[C@@H]4CC[C@]3(O)C2)[C@H](O)[C@H](O)[C@H]1O [CONVALLATOXIN] | 467 | 300 | 10 | 0.125 | 8 | 0.1 |  | 
C[C@@H]1O[C@H](O[C@H]2CC[C@]3(CO)[C@H]4CC[C@]5(C)[C@@H](C6=CC(=O)OC6)CC[C@]5(O)[C@@H]4CC[C@]3(O)C2)[C@H](O)[C@H](O)[C@H]1O [CONVALLATOXOL] | 138 | 625 | 5 | 0.25 | 20 | 0.1 |  | 
C[C@@H]1O[C@@H](O[C@H]2CC[C@]3(C=O)[C@H]4CC[C@]5(C)[C@@H](C6=CC(=O)OC6)CC[C@]5(O)[C@@H]4CC[C@]3(O)C2)[C@H](O)[C@H](O)[C@H]1O[C@@H]1O[C@H](CO)[C@@H](O)[C@H](O)[C@H]1O [CONVALLOSIDE] | 443 | 292 | 20 | 1 | 9 | 0.25 |  | 
C[C@H]1O[C@@H](O[C@H]2CC[C@]3(C=O)[C@H]4CC[C@]5(C)[C@@H](C6=CC(=O)OC6)CC[C@]5(O)[C@@H]4CC[C@]3(O)C2)[C@H](O)[C@H](O)[C@H]1O [DESGLUCOCHEIROTOXIN] | 300 | 300 | 50 | 0.5 | 10 | 0.05 |  | 
C[C@H]1O[C@H](O[C@H]2CC[C@]3(C=O)[C@H]4CC[C@]5(C)[C@@H](C6=CC(=O)OC6)CC[C@]5(O)[C@@H]4CC[C@]3(O)C2)[C@H](O)[C@H](O[C@@H]2O[C@H](CO)[C@@H](O)[C@H](O)[C@H]2O)[C@@H]1O [GLUCOSTROPHALLOSIDE] | 489 | 350 | 10 | 1 | 10 | 0.25 |  | 
C[C@@H]1O[C@@H](O[C@H]2C[C@@H](O)[C@]3(CO)[C@H]4[C@H](O)C[C@]5(C)[C@@H](C6=CC(=O)OC6)CC[C@]5(O)[C@@H]4CC[C@]3(O)C2)[C@H](O)[C@H](O)[C@H]1O [OUABAIN] | 775 | 249 | 20 | 0.05 | 20 | 0.05 |  | 
C[C@@H]1O[C@H](O[C@H]2CC[C@]3(C)[C@H]4CC[C@]5(C)[C@@H](C6=CC(=O)OC6)CC[C@]5(O)[C@@H]4CC[C@]3(O)C2)[C@H](O)[C@H](O)[C@H]1O [PERIPLORHAMNOSIDE] | 381 | 355 | 11 | 0.25 | 8.8 | 0.05 |  | 
CO[C@H]1[C@@H](O[C@H]2CC[C@]3(C=O)[C@H]4C[C@@H](O)[C@]5(C)[C@@H](C6=CC(=O)OC6)CC[C@]5(O)[C@@H]4CC[C@]3(O)C2)O[C@H](C)[C@@H](O)[C@@H]1O [TOXICARIOSIDE B] | 163 |  | 10 |  |  | 0.1 |  | 
